Laboratory results as given in ChEMBL document CHEMBL3352237, “Synthesis and biological evaluation of novel peptide BF2 as an antibacterial agent against clinical isolates of vancomycin-resistant enterococci” (J Med Chem, 2014).

Legend:
Enterococcus faecium [1] = test: Bactericidal activity against vancomycin-resistant Enterococcus faecium clinical isolate 7/27 after 24 hrs by two-fold serial dilution method; format: functional; settings: isolate 7/27, 24 h
Enterococcus faecium [2] = test: Bactericidal activity against vancomycin-resistant Enterococcus faecium clinical isolate 10177 after 24 hrs by two-fold serial dilution method; format: functional; settings: isolate 10177, 24 h
Enterococcus faecium [3] = test: Bactericidal activity against vancomycin-resistant Enterococcus faecium clinical isolate 28/211 after 24 hrs by two-fold serial dilution method; format: functional; settings: isolate 28/211, 24 h
Enterococcus faecium [4] = test: Bactericidal activity against vancomycin-resistant Enterococcus faecium clinical isolate 14643 after 24 hrs by two-fold serial dilution method; format: functional; settings: isolate 14643, 24 h
Enterococcus faecium [5] = test: Bactericidal activity against vancomycin-resistant Enterococcus faecium clinical isolate 31176 after 24 hrs by two-fold serial dilution method; format: functional; settings: isolate 31176, 24 h
Enterococcus faecium [6] = test: Bactericidal activity against vancomycin-resistant Enterococcus faecium clinical isolate 31386 after 24 hrs by two-fold serial dilution method; format: functional; settings: isolate 31386, 24 h
Enterococcus faecium [7] = test: Bactericidal activity against vancomycin-resistant Enterococcus faecium clinical isolate 3864 after 24 hrs by two-fold serial dilution method; format: functional; settings: isolate 3864, 24 h
Enterococcus faecium [8] = test: Bactericidal activity against vancomycin-resistant Enterococcus faecium clinical isolate 12875 after 24 hrs by two-fold serial dilution method; format: functional; settings: isolate 12875, 24 h
Enterococcus faecium [9] = test: Bactericidal activity against vancomycin-resistant Enterococcus faecium clinical isolate 12/266 after 24 hrs by two-fold serial dilution method; format: functional; settings: isolate 12/266, 24 h
Enterococcus faecium [10] = test: Bactericidal activity against vancomycin-resistant Enterococcus faecium clinical isolate 18906 after 24 hrs by two-fold serial dilution method; format: functional; settings: isolate 18906, 24 h
Enterococcus faecium [11] = test: Bactericidal activity against vancomycin-resistant Enterococcus faecium clinical isolate 13246 after 24 hrs by two-fold serial dilution method; format: functional; settings: isolate 13246, 24 h
[12] = Hemolytic activity against human RBC at 5 times MIC after 1 hr by spectrophotometry; format: ADME, cell-based, Erythrocyte; settings: red blood cells, read-out: Activity
HEK293 = test: Cytotoxicity against HEK293 cells at 100 to 400 uM after 48 to 72 hrs by MTT assay; format: cell-based; settings: human, hek293, 400 µM
Enterococcus [13] = test: Antibacterial activity against vancomycin-resistant Enterococcus ATCC 51299 after 18 to 20 hrs by checkerboard titration method in presence of vancomycin; format: functional
Enterococcus [14] = test: Antibacterial activity against vancomycin-resistant Enterococcus ATCC 51299 after 18 to 20 hrs by checkerboard titration method in presence of linezolid; format: functional
Enterococcus [15] = test: Antibacterial activity against vancomycin-resistant Enterococcus clinical isolate after 18 to 20 hrs by checkerboard titration method in presence of vancomycin; format: functional
Enterococcus [16] = test: Antibacterial activity against Enterococcus infected in Wistar albino rat assessed as reduction in cell count at MIC, iv after 1 hr relative to control; format: functional; parameters: scale not given: the % may be the effect or the level left
Procedure, shortened: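 Female Wistar albino rats, 40−45 days old, 125−150 g, 5 groups of 3. Enterococci were grown to log phase in MH broth, centrifuged at 1000g for 15 min, and diluted in PBS to 4 × 10^6 CFU/mL. Rats were inoculated i.v. and treated i.v. 1 h later with 12.5, 25 or 37.5 mg/kg peptide, PBS vehicle, or linezolid 25 mg/kg. Tail-vein blood taken 1 h post-treatment was plated on blood agar, incubated overnight at 37 °C, and colonies counted.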

Rattus norvegicus = test: Toxicity in Wistar albino rat infected with Enterococcus at MIC to 3 times MIC, iv; format: organism-based; settings: in vivo
Enterococcus [17] = test: Antibacterial activity against vancomycin-resistant Enterococcus ATCC 29212 after overnight incubation by two-fold serial dilution method; format: functional
Enterococcus faecalis [18] = test: Antibacterial activity against vancomycin-resistant Enterococcus faecalis clinical isolate 7670 after overnight incubation by two-fold serial dilution method; format: functional
Enterococcus faecalis [19] = test: Antibacterial activity against vancomycin-resistant Enterococcus faecalis clinical isolate 7077 after overnight incubation by two-fold serial dilution method; format: functional
Enterococcus faecalis [20] = test: Antibacterial activity against vancomycin-resistant Enterococcus faecalis clinical isolate 7079 after overnight incubation by two-fold serial dilution method; format: functional
Enterococcus faecalis [21] = test: Antibacterial activity against vancomycin-resistant Enterococcus faecalis clinical isolate 21/235 after overnight incubation by two-fold serial dilution method; format: functional
Enterococcus faecalis [22] = test: Antibacterial activity against vancomycin-resistant Enterococcus faecalis clinical isolate 5642 after overnight incubation by two-fold serial dilution method; format: functional
Enterococcus faecalis [23] = test: Antibacterial activity against vancomycin-resistant Enterococcus faecalis clinical isolate 22/203 after overnight incubation by two-fold serial dilution method; format: functional
Enterococcus faecalis [24] = test: Antibacterial activity against vancomycin-resistant Enterococcus faecalis clinical isolate 5648 after overnight incubation by two-fold serial dilution method; format: functional
Enterococcus faecium [25] = test: Antibacterial activity against vancomycin-resistant Enterococcus faecium clinical isolate 17301 after overnight incubation by two-fold serial dilution method; format: functional
Enterococcus faecium [26] = test: Antibacterial activity against vancomycin-resistant Enterococcus faecium clinical isolate 10177 after overnight incubation by two-fold serial dilution method; format: functional
Enterococcus faecium [27] = test: Antibacterial activity against vancomycin-resistant Enterococcus faecium clinical isolate 28/211 after overnight incubation by two-fold serial dilution method; format: functional
Enterococcus faecium [28] = test: Antibacterial activity against vancomycin-resistant Enterococcus faecium clinical isolate 31386 after overnight incubation by two-fold serial dilution method; format: functional
Enterococcus faecium [29] = test: Antibacterial activity against vancomycin-resistant Enterococcus faecium clinical isolate 3864 after overnight incubation by two-fold serial dilution method; format: functional
Enterococcus faecium [30] = test: Antibacterial activity against vancomycin-resistant Enterococcus faecium clinical isolate 27/16917 after overnight incubation by two-fold serial dilution method; format: functional; settings: isolate 27/1691
Enterococcus faecium [31] = test: Antibacterial activity against vancomycin-resistant Enterococcus faecium clinical isolate 12875 after overnight incubation by two-fold serial dilution method; format: functional
Enterococcus faecium [32] = test: Antibacterial activity against vancomycin-resistant Enterococcus faecium clinical isolate 29/203 after overnight incubation by two-fold serial dilution method; format: functional
Enterococcus faecium [33] = test: Antibacterial activity against vancomycin-resistant Enterococcus faecium clinical isolate 16115 after overnight incubation by two-fold serial dilution method; format: functional
Enterococcus faecium [34] = test: Antibacterial activity against vancomycin-resistant Enterococcus faecium clinical isolate 5484 after overnight incubation by two-fold serial dilution method; format: functional
Enterococcus faecium [35] = test: Antibacterial activity against vancomycin-resistant Enterococcus faecium clinical isolate 18906 after overnight incubation by two-fold serial dilution method; format: functional
Enterococcus faecalis [36] = test: Bactericidal activity against vancomycin-resistant Enterococcus faecalis clinical isolate 5814 after 24 hrs by two-fold serial dilution method; format: functional; settings: isolate 5814, 24 h
Enterococcus faecalis [37] = test: Bactericidal activity against vancomycin-resistant Enterococcus faecalis clinical isolate 22626 after 24 hrs by two-fold serial dilution method; format: functional; settings: isolate 22626, 24 h
Enterococcus faecalis [38] = test: Bactericidal activity against vancomycin-resistant Enterococcus faecalis clinical isolate 7079 after 24 hrs by two-fold serial dilution method; format: functional; settings: isolate 7079, 24 h
Enterococcus faecalis [39] = test: Bactericidal activity against vancomycin-resistant Enterococcus faecalis clinical isolate 21/235 after 24 hrs by two-fold serial dilution method; format: functional; settings: isolate 21/235, 24 h
Enterococcus faecalis [40] = test: Bactericidal activity against vancomycin-resistant Enterococcus faecalis clinical isolate 6093 after 24 hrs by two-fold serial dilution method; format: functional; settings: isolate 6093, 24 h
Enterococcus faecalis [41] = test: Bactericidal activity against vancomycin-resistant Enterococcus faecalis clinical isolate 22/203 after 24 hrs by two-fold serial dilution method; format: functional; settings: isolate 22/203, 24 h

H-RWRLLLLKKH-OH
MBC (Enterococcus faecium [1]): 25 µg/mL
MBC (Enterococcus faecium [2]): 25 µg/mL
MBC (Enterococcus faecium [3]): 25 µg/mL
MBC (Enterococcus faecium [4]): 25 µg/mL
MBC (Enterococcus faecium [5]): 25 µg/mL
MBC (Enterococcus faecium [6]): 25 µg/mL
MBC (Enterococcus faecium [7]): 25 µg/mL
MBC (Enterococcus faecium [8]): 25 µg/mL
MBC (Enterococcus faecium [9]): 25 µg/mL
MBC (Enterococcus faecium [10]): 25 µg/mL
MBC (Enterococcus faecium [11]): 25 µg/mL
hemolysis at 1 h, 5 times MIC [12]: < 5%
Activity (HEK293): Non-toxic
fractional inhibitory concentration index (FICI) (Enterococcus [13]): 0.06
fractional inhibitory concentration index (FICI) (Enterococcus [14]): 2.1
fractional inhibitory concentration index (FICI) (Enterococcus [15]): 0.25
Activity (Enterococcus [16]): 73%
Activity (Rattus norvegicus): Non-toxic
MIC (Enterococcus [17]): 25 µg/mL
MIC (Enterococcus faecalis [18]): 12.5 µg/mL
MIC (Enterococcus faecalis [19]): 12.5 µg/mL
MIC (Enterococcus faecalis [20]): 12.5 µg/mL
MIC (Enterococcus faecalis [21]): 12.5 µg/mL
MIC (Enterococcus faecalis [22]): 12.5 µg/mL
MIC (Enterococcus faecalis [23]): 12.5 µg/mL
MIC (Enterococcus faecalis [24]): 12.5 µg/mL
MIC (Enterococcus faecium [25]): 6.25 µg/mL
MIC (Enterococcus faecium [26]): 12.5 µg/mL
MIC (Enterococcus faecium [27]): 12.5 µg/mL
MIC (Enterococcus faecium [28]): 6.25 µg/mL
MIC (Enterococcus faecium [29]): 6.25 µg/mL
MIC (Enterococcus faecium [30]): 12.5 µg/mL
MIC (Enterococcus faecium [31]): 12.5 µg/mL
MIC (Enterococcus faecium [32]): 12.5 µg/mL
MIC (Enterococcus faecium [33]): 12.5 µg/mL
MIC (Enterococcus faecium [34]): 12.5 µg/mL
MIC (Enterococcus faecium [35]): 12.5 µg/mL
MBC (Enterococcus faecalis [36]): 25 µg/mL
MBC (Enterococcus faecalis [37]): 25 µg/mL
MBC (Enterococcus faecalis [38]): 25 µg/mL
MBC (Enterococcus faecalis [39]): 25 µg/mL
MBC (Enterococcus faecalis [40]): 25 µg/mL
MBC (Enterococcus faecalis [41]): 25 µg/mL
